From ChEMBL document CHEMBL4364311, “Variations on a scaffold - Novel GABAA receptor modulators” (Eur J Med Chem, 2019)
Activity calls are given as the source filed them. The calls are words filed in the database; no cut-off is given here.

Key:
[1] = biological target: T1, Gamma-aminobutyric acid receptor subunit alpha-1/beta-3 (Rattus norvegicus) (UniProt P62813+P63079); experiment: (§1) Positive allosteric modulator activity at rat alpha1beta3 GABA-A receptor expressed in Xenopus laevis oocytes assessed as increase in GABA-induced chloride current at 10 uM co-applied with GABA at concentration of EC3-5 at -60 mV holding potential by two-microelectrode voltage clamp method relative to control; type: cell-based
Procedure, shortened: (§2)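 α1 and β3 RNA mixed 1:1 (final 56 ng/μl); collagenase-defolliculated stage 5–6 Xenopus oocytes injected with 2.8 ng mRNA, kept 2–3 days at 18 °C. Two-electrode clamp at −60 mV, room temperature, electrodes 1–3 MΩ with 2 M KCl, NDE perfusion 6 mL/min. GABA titrated to 3–5% of maximal current, co-applied with compound (0.1% DMSO final) until peak response.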

[2] = biological target: T1, Gamma-aminobutyric acid receptor subunit alpha-1/beta-3 (Rattus norvegicus); experiment: as §1, with “1 to 30” for “10”; type: cell-based; procedure, shortened: as §2
[3] = Solubility of the compound at 30 uM in NDE medium containing 0.1% DMSO; type: physicochemical
[4] = Solubility of the compound in DMSO; type: physicochemical
[5] = biological target: T1, Gamma-aminobutyric acid receptor subunit alpha-1/beta-3 (Rattus norvegicus); experiment: as §1, with “30” for “10”; type: cell-based; procedure, shortened: as §2
[6] = Solubility of the compound in MeOH; type: physicochemical

Row | Efficacy [1] | Activity [2] | solubility [3] | solubility [4] | Efficacy [5] | solubility [6] | Activity [5] | SMILES
1 | 719% | – | – | – | – | – | – | COc1ccc2[nH]cc3c(=O)n(-c4ccc(C)cc4)nc-3c2c1
2 | – | Active | Soluble | Soluble | 3000% | Soluble | – | O=C(O)c1[nH]c2ccc(Cl)cc2c1/N=N/c1ccc(Br)cc1
3 | 707% | Active | Soluble | Soluble | 1800% | Soluble | – | Cc1ccc(/N=N/c2c(C(=O)O)[nH]c3ccc(Cl)cc23)cc1
4 | 1060% | – | – | – | – | – | – | COc1ccc(-n2nc3c4cc(Cl)ccc4[nH]cc-3c2=O)cc1
5 | – | – | – | – | – | – | inactive | CCOC(=O)c1[nH]c2ccccc2c1/N=N/c1ccc(OC)cc1
6 | 1120% | – | – | – | – | – | – | COc1ccc(-n2nc3c4cc(OC)ccc4[nH]cc-3c2=O)cc1
7 | – | Active | Soluble | Soluble | 830% | Soluble | – | COc1ccc2[nH]c(C(=O)O)c(/N=N/c3ccc(Br)cc3)c2c1
8 | 372% | – | – | – | – | – | – | Cc1ccc(-n2nc3c4cc(Cl)ccc4[nH]cc-3c2=O)cc1
9 | – | – | – | – | – | – | inactive | CCOC(=O)c1[nH]c2ccc(Cl)cc2c1/N=N/c1ccc(OC)cc1
10 | 167% | Active | Soluble | Soluble | 400% | Soluble | – | COc1ccc2[nH]c(C(=O)O)c(/N=N/c3ccc(C)cc3)c2c1
11 | – | – | Soluble | Soluble | 200% | Soluble | – | COc1ccc(/N=N/c2c(C(=O)O)[nH]c3ccccc23)cc1
12 | 196% | – | Soluble | Soluble | 300% | Soluble | – | COc1ccc(/N=N/c2c(C(=O)O)[nH]c3ccc(OC)cc23)cc1
13 | 919% | Active | Soluble | Soluble | 2000% | Soluble | – | COc1ccc(/N=N/c2c(C(=O)O)[nH]c3ccc(Cl)cc23)cc1
